SR-BI DiI-HDL act: enhances SR-BI lipid uptake from DiI-HDL | CHO ldlA[mSR-BI] cells, DiI-HDL uptake fluorescence, 3 h; 100 = double the neutral-control signal | activation, % at 12.5 µM | actives 0.096% (n = 320,000);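 active = mean replicate activation of at least 60% and every replicate at or above 60%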;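 note: 0% = median plate neutral-control signal and 100% = twice that signal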
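system = CHO ldlA[mSR-BI] cells, LDL receptor-null, SR-BI overexpressing | medium = Ham's F12 with 0.5% BSA, HEPES 25 mM, pH 7.4 | probe or stimulus = DiI-HDL 10 µg/mL | compound dosing = single-point compound dose | incubation = compound exposure 3 h, 37 °C | technique = DiI fluorescence, bottom read | read-out = cell-associated DiI fluorescence as measure of HDL uptake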
Vif inh: HIV Vif inhibition | HEK293T cells, Vif self-association by quenched fluorescence, imaging, 24 h | inhibition, % at 7.49 µM | actives 0.35% (n = 340,000); in the data active = inhibition above about 50%, passing the limit was not always enough
CaV13 FRET inh: Primary screen for inhibitors of IQ motif and Ca2+-dependent inactivation inhibitor domain binding in CACNA1D, Förster resonance energy transfer in living cells, …; HEK cells, CFP/YFP FRET ICDI-IQ, plate reader, 10 min; percent FRET-ratio fall versus neutral wells; inhibition, % at 12.3 µM; actives 0.098% (n = 340,000);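 active = mean replicate inhibition of at least 30% and at least 1% of replicates passing that level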;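 note: 0% = median of the neutral control wells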
V-ATPase pH: alters yeast V-ATPase proton transport; S. cerevisiae, pHLuorin cytosolic pH fluorescence; response, % at 10 µM; actives 0.37% (n = 350,000); AID 504577; in the data active = response mostly above about 7.3%, no sharp cut-off; inactive = mostly below about 5.4%; note: actives read high
NTR1 agonist: activates human neurotensin receptor 1; activation, % at 20 µM; NTR1-U2OS beta-arrestin-GFP spot imaging, agonist mode; P30989; actives 0.17% (n = 330,000); AID 493036;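 active = activation at or above 40% of the spot to cytoplasm intensity ratio, with at least 20 cells analyzed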;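 note: 0% = DMSO without peptide and 100% = 100 nM NTR1 peptide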
SR-BI DiI inh: mouse SR-BI HDL lipid transfer inhibition; Q61009; ldlA[mSR-BI] CHO cells, DiI-HDL uptake fluorescence, 3 h; inhibition, % at 12.5 µM; actives 0.96% (n = 320,000); AID 488896;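 active = mean replicate inhibition of at least 70% and a set share of replicates each scoring 70 or more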;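 note: 0% = median of neutral control wells and 100% = median of positive control wells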
Target sequence (Q61009 whole entry, looked up): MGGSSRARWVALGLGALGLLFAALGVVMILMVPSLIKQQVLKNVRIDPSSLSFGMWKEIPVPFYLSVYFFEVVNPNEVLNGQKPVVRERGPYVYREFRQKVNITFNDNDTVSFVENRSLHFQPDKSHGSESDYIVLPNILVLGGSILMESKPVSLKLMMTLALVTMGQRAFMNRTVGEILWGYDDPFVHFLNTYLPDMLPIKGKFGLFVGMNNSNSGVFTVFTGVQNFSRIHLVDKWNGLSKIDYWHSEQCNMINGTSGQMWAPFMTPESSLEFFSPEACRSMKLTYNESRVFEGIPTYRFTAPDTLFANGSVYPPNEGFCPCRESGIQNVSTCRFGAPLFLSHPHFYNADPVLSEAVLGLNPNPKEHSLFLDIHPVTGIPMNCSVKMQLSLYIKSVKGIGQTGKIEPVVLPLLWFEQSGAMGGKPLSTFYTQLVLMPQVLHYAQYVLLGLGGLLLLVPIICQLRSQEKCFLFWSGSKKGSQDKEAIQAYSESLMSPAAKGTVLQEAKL
Starred values were filed as active, the others as inactive; / = no result given. A selection: hits, their analogues and other compounds. The true share with any hit is near 1.7%.

SMILES | SR-BI DiI-HDL act | Vif inh | CaV13 FRET inh | V-ATPase pH | NTR1 agonist | SR-BI DiI inh
O=[N+]([O-])c1ccc(NN=Cc2ccccc2O)nc1 | -88 | 8 | -12 | 6 | / | 88*
COc1cccc(CNC(=O)c2ccc3c(c2)S(=O)(=O)N=C2CCCCCN23)c1 | -11 | -5 | -6 | 2 | -1 | 11
O=C(NC(=S)NNC(=O)c1cc2ccccc2cc1O)c1ccco1 | -146 | 0 | 0 | 3 | 0 | 146*
O=C1/C(=C/c2c[nH]c3ccccc23)CCC/C1=C\c1c[nH]c2ccccc12 | -89 | 11 | -7 | 2 | 4 | 89*
CCOc1ccc(N2C(=O)CC(N3CCc4ccccc43)C2=O)cc1 (stereo not given) | 1 | 81* | -5 | 2 | 1 | -1
CC(=O)Nc1ccc(NC(=O)c2ccc(OCc3c(C)noc3C)cc2)cc1 | -26 | 60* | -6 | 1 | 2 | 26
Nc1ccc(N2CCCC2)c(S(=O)(=O)Nc2cccc(C(F)(F)F)c2)c1 | -15 | -1 | -5 | -2 | 1 | 15
CCN(CC)S(=O)(=O)c1cc(C(=O)NC2=NCCS2)ccc1Cl | -74 | 14 | -4 | 2 | -4 | 74*
CC(C)c1cccc(C(C)C)c1NC(=O)c1ccc(-c2cc(Cl)ccc2Cl)o1 | / | -17 | -10 | / | / | /
CC(C)n1c(O)c(N=NC(=O)C2COc3ccccc3O2)c2ccccc21 (stereo not given) | -14 | / | -7 | 3 | 5 | 14
CC(C(=O)Nc1nc2ccccc2s1)n1cc([N+](=O)[O-])cn1 (stereo not given) | 21 | 4 | -7 | -2 | -1 | -21
CCOc1cc(NC(=S)NC)c(OCC)cc1NC(=O)c1ccc(OC)cc1 | -82 | 2 | 4 | 0 | 0 | 82*
CC(C)[C@H](NC(N)=O)C(=O)Nc1cccc([N+](=O)[O-])c1 | 3 | -1 | -6 | -1 | -2 | -3
Brc1ccc2nc(-c3c[nH]c4ccccc34)cn2c1 | -84 | 32 | -3 | 2 | 1 | 84*
CCS(=O)(=O)N1CCC(N2CCC(C)CC2)CC1 | 11 | -6 | -1 | 1 | 0 | -11
O=C(NC(c1ccc(-c2ccccc2)cc1)c1cnccn1)C1CCN(Cc2ccc3c(c2)OCO3)CC1 (stereo not given) | / | -6 | -5 | / | / | /
CC(=O)C1=CN(Cc2ccccc2)CCC1=O | 245* | 2 | -9 | -1 | / | -245
O=C(CSc1ccc2nnc(-c3ccc(Cl)cc3)n2n1)N1CCCC1 | 11 | 2 | -6 | 14* | 0 | -11
Cc1cccn2c(=O)c3cc(C(=O)NCCc4ccccc4)c(=N)n(CCCn4ccnc4)c3nc12 | 14 | -2 | 33* | / | 2 | -14
CCCC(=O)Nc1nc(C)c(-c2csc(Nc3ccccc3OC)n2)s1 | -40 | -9 | -5 | 2 | 2 | 40
Cc1ccc(-c2sc(C(=O)NN)c(C)c2C#N)cc1 | -92 | -6 | 2 | 0 | 1 | 92*
CCN(C(=O)COc1ccc(C)cc1OC)c1cccc2ccccc12 | 1 | 57* | -5 | 2 | 0 | -1
Oc1ccc(C[C@H]2CNC(=S)N2CC2CCCN2C[C@H](Cc2ccc(O)cc2)N2C[C@H](Cc3ccc(O)cc3)N(CC3CCCCCC3)C2=S)cc1 (stereo not given in full) | 186* | -3 | -7 | 2 | / | -186
O=C(CCCn1c(=O)c2cccn2c2cccnc21)NCCc1ccc(Cl)cc1 | -79 | 2 | -2 | -4 | 14 | 79*
Oc1ccc(Nc2nc(-c3ccccc3O)nc3ccccc23)cc1 | -74 | 6 | -20 | 3 | 33 | 74*
SMILES | SR-BI DiI-HDL act | Vif inh | CaV13 FRET inh | V-ATPase pH | NTR1 agonist | SR-BI DiI inh
COc1ccc(C2=Nn3c(nnc3-c3ccccc3)SC2)cc1OC | -14 | 13 | -4 | 8 | 6 | 14
CCOc1ccc(OCC)c(NS(=O)(=O)c2cccc3nsnc23)c1 | 410* | 0 | -5 | 4 | -1 | -410
CCC(=O)Nc1cc(-c2nn(C)c(=O)c3ccccc23)ccc1OC | -5 | -6 | -6 | -2 | -2 | 5
CC(=O)Nc1ccc2nc(CN3CCC(CO)(CCc4ccccc4)CC3)ccc2c1 | 12 | 3 | -4 | -2 | 1 | -12
CCC(CO)Oc1cc(NCc2ccc(Cl)cc2)c2ncn(C(C)C)c2c1 (stereo not given) | -27 | 106* | -13 | 9 | 2 | 27
COc1ccc2cc(/C(C)=N/NC(=S)Nc3cc(S(=O)(=O)N4CCOCC4)ccc3N3CCOCC3)ccc2c1 | / | / | / | / | 1 | /
COc1ccc(CNC(=O)CN2C(=O)NC(c3ccccc3)(c3ccccc3)C2=O)cc1 | 10 | 110* | -6 | -3 | -1 | -10
COc1cc(-c2nc(-c3ccccc3)c(-c3ccc(F)cc3)[nH]2)cc2c1OCO2 | -85 | -15 | -14 | -1 | 22 | 85*
O=C(NNC(=O)c1ccc(O)cc1O)c1ccc(Cl)cc1 | 24 | / | 0 | -1 | -1 | -24
O=C(NNC(=O)c1ccccc1O)c1ccc(Cl)cc1 | -88 | -2 | -4 | -2 | -1 | 88*
Cc1cccc(C(=O)NCC(=O)N(C)CC(=O)Nc2ccc(N3CCOCC3)cc2)c1 | -1 | -2 | / | 7 | 0 | 1
N#Cc1cc2c(=O)n3ccccc3nc2n(Cc2cccnc2)c1=O | / | / | -1 | -4 | 0 | /
Cc1nn(CCCC(=O)N2CCc3ccccc3C2)c(=O)c2cc3sccc3n12 | -2 | 85* | -3 | -2 | 11 | 2
COC(=O)c1ccc(NC(=O)CN2CCCC2)cc1 | 7 | 1 | -4 | 0 | -2 | -7
O=C(Nc1c(C(=O)c2ccccc2)oc2ccccc12)c1cc(-c2ccccc2O)n[nH]1 | -74 | 2 | -6 | -4 | 10 | 74*
Cc1ccccc1C(=O)Nc1nnc(S(=O)(=O)N2CCCCCC2)s1 | / | / | -6 | -4 | 1 | /
Cc1ccc(S(=O)(=O)N2N=C3CCCCC3C2(O)C(F)(F)F)cc1 (stereo not given) | 5 | -5 | 1 | -5 | -1 | -5
COc1ccc(CNCc2cccc(Oc3ccccc3)c2)cc1 | 8 | 2 | -1 | 0 | 7 | -8
Cc1oc(-c2ccccc2)cc1C(=O)Nc1cccc2ccccc12 | 5 | -19 | -5 | 2 | 3 | -5
Cc1nn(-c2ccccc2)c(C)c1/C=N/NC(=O)CSc1nc2ccccc2c(=O)n1-c1ccc(Br)cc1 | -74 | / | -5 | -1 | 0 | 74*

Source: PubChem (several laboratories)
